How the values were obtained:
[1] = tested on: Mus musculus; experiment: Hypothermia in mice after peroral administration; format: functional
[2] = tested on: Rattus norvegicus; experiment: Compound was assessed for its ability to block a conditioned avoidance response; Dose administered perorally is 25 mg/kg; no significant effect (0-25%block); format: functional; settings: route oral
Outline: (§1)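 Lilly Wistar rats (120–130 g) trained in a shuttle box to cross on a 5-s buzzer, with mild shock if no response within 1 s of buzzer end. Only rats with a high conditioned response were used. Groups of five were dosed orally 1 h 50 min before the session, then habituated 10 min and tested 20 min. Shocks were scored as % of stimuli and graded 0–5.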

[3] = Lethal dose in mice after perorla administration; format: toxicity, organism-based; settings: mouse, in vivo, po
[4] = tested on: Rattus norvegicus; experiment: Ability to block a conditioned avoidance response; Dose administered perorally is 50 mg/kg.; format: functional; settings: route oral; outline: as §1
[5] = tested on: Rattus norvegicus; experiment: Compound was assessed for its ability to block a conditioned avoidance response; Dose administered perorally is 10 mg/kg; no significant effect (0-25%block); format: functional; settings: route oral; outline: as §1
[6] = tested on: Rattus norvegicus; experiment: Compound was assessed for its ability to produce catalepsy in rats; Dose administered perorally is 50 mg/kg; Group score is 8-15; format: functional; settings: route oral
Outline: (§2)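 Groups of eight Lilly Wistar rats (180–190 g) were dosed orally, then checked at 0.5, 1, 1.5, 2, 3, 4 and 5 h. Front paws were placed on a 1.5-cm rod 7 cm above the table, and hold time was recorded up to 20 min. Each rat was scored 0–5 and its maximum scores were summed per group (maximum 40), then graded 0–4.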

[7] = tested on: Rattus norvegicus; experiment: Compound was assessed for its ability to block a conditioned avoidance response; Dose administered perorally is 50 mg/kg; 76-99%block; format: functional; settings: route oral; outline: as §1
[8] = tested on: Rattus norvegicus; experiment: Compound was assessed for its ability to block a conditioned avoidance response; Dose administered perorally is 8 mg/kg; 31-50%block; format: functional; settings: route oral; outline: as §1
[9] = tested on: Rattus norvegicus; experiment: Compound was assessed for its ability to produce catalepsy in rats; Dose administered perorally is 8 mg/kg; Group score is 4-7; format: functional; settings: route oral; outline: as §2
[10] = tested on: Rattus norvegicus; experiment: Compound was assessed for its ability to produce catalepsy in rats; Dose administered perorally is 50 mg/kg; Group score is 4-7; format: functional; settings: route oral; outline: as §2
[11] = tested on: Rattus norvegicus; experiment: Compound was assessed for its ability to produce catalepsy in rats; Dose administered perorally is 50 mg/kg; Group score is 0-3; format: functional; settings: route oral; outline: as §2
[12] = tested on: Rattus norvegicus; experiment: Compound was assessed for its ability to block a conditioned avoidance response; Dose administered intraperitoneally is 50 mg/kg; no significant effect (0-25%block); format: functional; settings: route intraperitoneal
[13] = tested on: Rattus norvegicus; experiment: Compound was assessed for its ability to block a conditioned avoidance response; Dose administered perorally is 20 mg/kg; 76-99%block; format: functional; settings: route oral; outline: as §1
[14] = tested on: Rattus norvegicus; experiment: Compound was assessed for its ability to produce catalepsy in rats; Dose administered perorally is 20 mg/kg; Group score is 8-15; format: functional; settings: route oral; outline: as §2
[15] = tested on: Rattus norvegicus; experiment: Compound was assessed for its ability to block a conditioned avoidance response; Dose administered perorally is 10 mg/kg; 51-75%block; format: functional; settings: route oral; outline: as §1
[16] = tested on: Rattus norvegicus; experiment: Compound was assessed for its ability to produce catalepsy in rats; Dose administered perorally is 25 mg/kg; Group score is 16-30; format: functional; settings: route oral; outline: as §2
[17] = tested on: Rattus norvegicus; experiment: Compound was assessed for its ability to block a conditioned avoidance response; Dose administered perorally is 10 mg/kg; 31-50%block; format: functional; settings: route oral; outline: as §1
[18] = tested on: Rattus norvegicus; experiment: Compound was assessed for its ability to produce catalepsy in rats; Dose administered perorally is 16 mg/kg; Group score is 4-7; format: functional; settings: route oral; outline: as §2

SMILES	EDmin [1]	LD50 [3]	Activity [4]	also measured
Cc1csc2c1C(N1CCN(C)CC1)=Nc1cc(F)ccc1N2	25 mg/kg	> 200 mg/kg		Activity [2]: 0
CN1CCN(C2=Nc3cc(F)ccc3Nc3sc4c(c32)CCCC4)CC1	100 mg/kg	> 400 mg/kg	0	
CCCN1CCN(C2=Nc3cc(F)ccc3Nc3sc(CC)cc32)CC1	6.25 mg/kg	> 100 mg/kg		Activity [5]: 0
CCc1cc2c(s1)Nc1ccccc1N=C2N1CCN(Cc2ccccc2)CC1	200 mg/kg	> 400 mg/kg		Activity [6]: 2; Activity [7]: 4
CCc1cc2c(s1)Nc1ccc([N+](=O)[O-])cc1N=C2N1CCN(C)CC1	50 mg/kg	> 400 mg/kg		Activity [2]: 0
CCc1cc2c(s1)Nc1ccc(Cl)cc1N=C2N1CCN(C)CC1	6.25 mg/kg	50 mg/kg		Activity [8]: 2; Activity [9]: 1
CC(O)c1cc2c(s1)Nc1ccc(F)cc1N=C2N1CCN(C)CC1 (stereo unspecified)	25 mg/kg	> 400 mg/kg		Activity [7]: 4; Activity [10]: 1
CCc1cc2c(s1)Nc1ccc(F)cc1N=C2N1CCN(Cc2ccc(Cl)cc2)CC1	>400 mg/kg	> 400 mg/kg	0	Activity [11]: 0
CCCCCCc1cc2c(s1)Nc1ccc(F)cc1N=C2N1CCN(C)CC1	100 mg/kg	> 400 mg/kg	0	
CCOC(=O)N1CCN(C2=Nc3ccccc3Nc3sc(CC)cc32)CC1	50 mg/kg	> 400 mg/kg	0	
CCc1cc2c(s1)Nc1ccc(F)cc1N=C2N1CCN(c2cccc(C(F)(F)F)c2)CC1	>400 mg/kg	400 mg/kg		Activity [12]: 0
CCc1cc2c(s1)Nc1ccccc1N=C2N1CCN(CCO)CC1	25 mg/kg	> 400 mg/kg		Activity [13]: 4; Activity [14]: 2
CCc1cc2c(s1)Nc1ccc(F)cc1N=C2NCCO	200 mg/kg	> 800 mg/kg	0	Activity [11]: 0
CCc1cc2c(s1)Nc1ccc(F)cc1N=C2NCCN1CCN(c2ccccc2)CC1	>400 mg/kg	> 800 mg/kg	0	Activity [11]: 0
CCc1cc2c(s1)Nc1cc(F)c(F)cc1N=C2N1CCN(C)CC1	6.25 mg/kg	300 mg/kg		Activity [15]: 3; Activity [16]: 3
CN1CCN(C2=Nc3ccccc3Nc3sc(C(C)(C)C)cc32)CC1	12.5 mg/kg	400 mg/kg		Activity [5]: 0
CCc1cc2c(s1)Nc1ccc(F)cc1N=C2NCCCN1CCOCC1	400 mg/kg	800 mg/kg		Activity [12]: 0
CCOC(=O)N1CCN(C2=Nc3cc(F)ccc3Nc3sc(C)cc32)CC1	>400 mg/kg	> 400 mg/kg	0	
CCc1cc2c(s1)Nc1ccc(F)cc1N=C2N1CCCCC1	12.5 mg/kg	> 200 mg/kg	0	
CCc1cc2c(s1)Nc1ccc(F)cc1N=C2N1CCN(C)CC1.O=C(O)/C=C\C(=O)O	6.25 mg/kg	200 mg/kg		Activity [8]: 2; Activity [9]: 1
CCc1cc2c(s1)Nc1ccccc1N=C2N1CCN(C)CC1	25 mg/kg	150 mg/kg		Activity [17]: 2; Activity [18]: 1
CCc1cc2c(s1)Nc1ccc(F)cc1N=C2N1CCN(c2ccccc2)CC1	>400 mg/kg	> 400 mg/kg		Activity [12]: 0

Source: ChEMBL document CHEMBL1121581, “4-Piperazinyl-10H-thieno[2,3-b][1,5]benzodiazepines as potential neuroleptics” (J Med Chem, 1980)
